Tested on: U2OS
Assay: Multiplex assay against U2OS
Type: toxicity, cell-based
Settings: human
Procedure, shortened: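 Live cells were stained at seeding with Hoechst33342, BioTracker Green Microtubule Cytoskeleton Dye, MitoTracker Red and Annexin V Alexa Fluor 680, then imaged on a CQ1 microscope at 37°C and 5% CO2 after compound addition. CellPathfinder machine-learning gating split cells into Hoechst high-intensity objects or normal cells. Normal cells were split into healthy, pyknosed or fragmented nuclei, and pyknosed cells into mitotic or apoptotic. Tubulin, mitochondrial-mass and membrane-permeability phenotypes are per cents of healthy-nucleus cells.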

[1] = 12 h, 1 µM, compound concentration 1 uM, replicate 1
[2] = 12 h, 1 µM, compound concentration 1 uM, replicate 2
[3] = 12 h, 10 µM, compound concentration 10 uM, replicate 1
[4] = 12 h, 10 µM, compound concentration 10 uM, replicate 2
[5] = 24 h, 1 µM, compound concentration 1 uM, replicate 1
[6] = 24 h, 1 µM, compound concentration 1 uM, replicate 2
[7] = 24 h, 10 µM, compound concentration 10 uM, replicate 1
[8] = 24 h, 10 µM, compound concentration 10 uM, replicate 2
[9] = 48 h, 1 µM, compound concentration 1 uM, replicate 1
[10] = 48 h, 1 µM, compound concentration 1 uM, replicate 2
[11] = 48 h, 10 µM, compound concentration 10 uM, replicate 1
[12] = 48 h, 10 µM, compound concentration 10 uM, replicate 2

COc1ccc(-c2ccc3ncc4c(c3c2)n(-c2ccc(N3CCNCC3)c(C(F)(F)F)c2)c(=O)n4C)cn1.O=C(O)/C=C\C(=O)O [BGT-226]
Population Apoptotic (%) [1]: 86%
Population Fragmented Nuclei (%) [1]: 50%
Population Healthy Nuclei (%) [1]: 10%
Population Hoechst High Intensity Objects (%) [1]: 14%
Population Membrane Permeable-Phenotype (%) [1]: 58%
Population Mitotic Cells (%) [1]: 13%
Population Normal (%) [1]: 85%
Population Pyknosed Nuclei (%) [1]: 38%
Total Cell Count [1]: 182
Population Apoptotic (%) [2]: 81%
Population Fragmented Nuclei (%) [2]: 24%
Population Healthy Nuclei (%) [2]: 45%
Population Hoechst High Intensity Objects (%) [2]: 17%
Population Membrane Permeable-Phenotype (%) [2]: 70%
Population Mitochondria Different-Phenotype (%) [2]: 94%
Population Mitotic Cells (%) [2]: 18%
Population Normal (%) [2]: 82%
Population Pyknosed Nuclei (%) [2]: 29%
Population Tubulin-Different-Phenotype (%) [2]: 94%
Total Cell Count [2]: 45
Population Apoptotic (%) [3]: 97%
Population Fragmented Nuclei (%) [3]: 33%
Population Healthy Nuclei (%) [3]: 1%
Population Hoechst High Intensity Objects (%) [3]: 13%
Population Membrane Permeable-Phenotype (%) [3]: 50%
Population Mitochondria Different-Phenotype (%) [3]: 50%
Population Mitotic Cells (%) [3]: 2%
Population Normal (%) [3]: 86%
Population Pyknosed Nuclei (%) [3]: 65%
Population Tubulin-Different-Phenotype (%) [3]: 50%
Total Cell Count [3]: 258
Population Apoptotic (%) [4]: 100%
Population Fragmented Nuclei (%) [4]: 70%
Population Healthy Nuclei (%) [4]: 9%
Population Hoechst High Intensity Objects (%) [4]: 62%
Population Membrane Permeable-Phenotype (%) [4]: 24%
Population Mitochondria Different-Phenotype (%) [4]: 32%
Population Mitotic Cells (%) [4]: 0%
Population Normal (%) [4]: 37%
Population Pyknosed Nuclei (%) [4]: 19%
Population Tubulin-Different-Phenotype (%) [4]: 24%
Total Cell Count [4]: 675
Population Apoptotic (%) [5]: 98%
Population Fragmented Nuclei (%) [5]: 47%
Population Healthy Nuclei (%) [5]: 5%
Population Hoechst High Intensity Objects (%) [5]: 14%
Population Membrane Permeable-Phenotype (%) [5]: 75%
Population Mitochondria Different-Phenotype (%) [5]: 87%
Population Mitotic Cells (%) [5]: 1%
Population Normal (%) [5]: 85%
Population Pyknosed Nuclei (%) [5]: 47%
Population Tubulin-Different-Phenotype (%) [5]: 75%
Total Cell Count [5]: 181
Population Apoptotic (%) [6]: 83%
Population Fragmented Nuclei (%) [6]: 20%
Population Healthy Nuclei (%) [6]: 40%
Population Hoechst High Intensity Objects (%) [6]: 30%
Population Membrane Permeable-Phenotype (%) [6]: 66%
Population Mitochondria Different-Phenotype (%) [6]: 91%
Population Mitotic Cells (%) [6]: 16%
Population Normal (%) [6]: 69%
Population Pyknosed Nuclei (%) [6]: 40%
Population Tubulin-Different-Phenotype (%) [6]: 91%
Total Cell Count [6]: 43
Population Apoptotic (%) [7]: 97%
Population Fragmented Nuclei (%) [7]: 39%
Population Healthy Nuclei (%) [7]: 0%
Population Hoechst High Intensity Objects (%) [7]: 15%
Population Membrane Permeable-Phenotype (%) [7]: 100%
Population Mitochondria Different-Phenotype (%) [7]: 100%
Population Mitotic Cells (%) [7]: 2%
Population Normal (%) [7]: 84%
Population Pyknosed Nuclei (%) [7]: 59%
Population Tubulin-Different-Phenotype (%) [7]: 100%
Total Cell Count [7]: 269
Population Apoptotic (%) [8]: 100%
Population Fragmented Nuclei (%) [8]: 79%
Population Healthy Nuclei (%) [8]: 10%
Population Hoechst High Intensity Objects (%) [8]: 64%
Population Membrane Permeable-Phenotype (%) [8]: 69%
Population Mitochondria Different-Phenotype (%) [8]: 60%
Population Mitotic Cells (%) [8]: 0%
Population Normal (%) [8]: 35%
Population Pyknosed Nuclei (%) [8]: 9%
Population Tubulin-Different-Phenotype (%) [8]: 60%
Total Cell Count [8]: 614
Population Fragmented Nuclei (%) [9]: 45%
Population Healthy Nuclei (%) [9]: 3%
Population Hoechst High Intensity Objects (%) [9]: 22%
Population Membrane Permeable-Phenotype (%) [9]: 80%
Population Mitochondria Different-Phenotype (%) [9]: 80%
Population Normal (%) [9]: 77%
Population Pyknosed Nuclei (%) [9]: 50%
Population Tubulin-Different-Phenotype (%) [9]: 80%
Total Cell Count [9]: 185
Population Apoptotic (%) [10]: 100%
Population Fragmented Nuclei (%) [10]: 25%
Population Healthy Nuclei (%) [10]: 35%
Population Hoechst High Intensity Objects (%) [10]: 34%
Population Membrane Permeable-Phenotype (%) [10]: 90%
Population Mitochondria Different-Phenotype (%) [10]: 90%
Population Mitotic Cells (%) [10]: 0%
Population Normal (%) [10]: 65%
Population Pyknosed Nuclei (%) [10]: 39%
Population Tubulin-Different-Phenotype (%) [10]: 90%
Total Cell Count [10]: 43
Population Apoptotic (%) [11]: 97%
Population Fragmented Nuclei (%) [11]: 40%
Population Healthy Nuclei (%) [11]: 3%
Population Hoechst High Intensity Objects (%) [11]: 18%
Population Membrane Permeable-Phenotype (%) [11]: 71%
Population Mitochondria Different-Phenotype (%) [11]: 85%
Population Mitotic Cells (%) [11]: 2%
Population Normal (%) [11]: 81%
Population Pyknosed Nuclei (%) [11]: 55%
Population Tubulin-Different-Phenotype (%) [11]: 85%
Total Cell Count [11]: 260
Population Apoptotic (%) [12]: 100%
Population Fragmented Nuclei (%) [12]: 85%
Population Healthy Nuclei (%) [12]: 12%
Population Hoechst High Intensity Objects (%) [12]: 67%
Population Membrane Permeable-Phenotype (%) [12]: 81%
Population Mitochondria Different-Phenotype (%) [12]: 72%
Population Mitotic Cells (%) [12]: 0%
Population Normal (%) [12]: 32%
Population Pyknosed Nuclei (%) [12]: 1%
Population Tubulin-Different-Phenotype (%) [12]: 72%
Total Cell Count [12]: 534

Reference: ChEMBL document CHEMBL4689842, “EUbOPEN Chemogenomics Library wave 1” (2021)
